Assay results taken from ChEMBL document CHEMBL4346701, “Synthesis and biological evaluation of tryptophan-derived rhodanine derivatives as PTP1B inhibitors and anti-bacterial agents” (Eur J Med Chem, 2019).
≈ marks a conversion by molar mass, not a printed value.

How the values were obtained:
Staphylococcus aureus [1] = assay: Antibacterial activity against Methicillin-resistant Staphylococcus aureus CCARM 3167 assessed as reduction in bacterial cell growth incubated for 24 hrs by ELISA; assay type: functional; conditions: CCARM 3167, 24 h
Outline: (§1)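 MICs determined by serial dilution in 96-well microtiter plates. The strain panel included Gram-positive S. aureus strains and multidrug-resistant clinical isolates. Gatifloxacin, moxifloxacin, norfloxacin and oxacillin served as antibacterial positive controls.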

Staphylococcus aureus [2] = assay: Antibacterial activity against Staphylococcus aureus KCTC209 assessed as reduction in bacterial cell growth incubated for 24 hrs by ELISA; assay type: functional; conditions: KCTC209, 24 h; outline: as §1
Candida albicans = assay: Antifungal activity against Candida albicans 7535 assessed as reduction in bacterial cell growth incubated for 24 hrs by ELISA; assay type: functional; conditions: Candida albicans, 7535, 24 h
Outline: (§2)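 MIC determined by serial dilution in 96-well microtiter plates. Strains used were E. coli 1924 and P. aeruginosa 2742 (Gram-negative), S. mutans 3289 (Gram-positive) and the fungus C. albicans 7535. Gatifloxacin, moxifloxacin, norfloxacin and oxacillin served as antibacterial reference agents, and fluconazole as the antifungal reference.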

Staphylococcus aureus [3] = assay: Antibacterial activity against Quinolone-resistant Staphylococcus aureus CCARM 3519 assessed as reduction in bacterial cell growth incubated for 24 hrs by ELISA; assay type: functional; conditions: CCARM 3519, 24 h; outline: as §1
Pseudomonas aeruginosa = assay: Antibacterial activity against Pseudomonas aeruginosa 2742 assessed as reduction in bacterial cell growth incubated for 24 hrs by ELISA; assay type: functional; conditions: Pseudomonas aeruginosa, 2742, 24 h; outline: as §2
Staphylococcus aureus [4] = assay: Antibacterial activity against Staphylococcus aureus KCTC503 assessed as reduction in bacterial cell growth incubated for 24 hrs by ELISA; assay type: functional; conditions: KCTC503, 24 h; outline: as §1
Streptococcus mutans = assay: Antibacterial activity against Streptococcus mutans KCTC3289 assessed as reduction in bacterial cell growth incubated for 24 hrs by ELISA; assay type: functional; conditions: KCTC3289, 24 h; outline: as §2
Staphylococcus aureus [5] = assay: Antibacterial activity against Methicillin-resistant Staphylococcus aureus CCARM 3506 assessed as reduction in bacterial cell growth incubated for 24 hrs by ELISA; assay type: functional; conditions: CCARM 3506, 24 h; outline: as §1
Staphylococcus aureus [6] = assay: Antibacterial activity against Staphylococcus aureus RN4220 assessed as reduction in bacterial cell growth incubated for 24 hrs by ELISA; assay type: functional; conditions: RN4220, 24 h; outline: as §1
Staphylococcus aureus [7] = assay: Antibacterial activity against Quinolone-resistant Staphylococcus aureus CCARM 3505 assessed as reduction in bacterial cell growth incubated for 24 hrs by ELISA; assay type: functional; conditions: CCARM 3505, 24 h; outline: as §1
[8] = target: T1, Tyrosine-protein phosphatase non-receptor type 1 (Homo sapiens, UniProt P18031); assay: Inhibition of human recombinant GST-tagged PTP1B expressed in Escherichia coli BL21 (DE3) using pNPP as substrate measured for 2 mins by colorimetric analysis
T1 sequence (P18031 whole entry): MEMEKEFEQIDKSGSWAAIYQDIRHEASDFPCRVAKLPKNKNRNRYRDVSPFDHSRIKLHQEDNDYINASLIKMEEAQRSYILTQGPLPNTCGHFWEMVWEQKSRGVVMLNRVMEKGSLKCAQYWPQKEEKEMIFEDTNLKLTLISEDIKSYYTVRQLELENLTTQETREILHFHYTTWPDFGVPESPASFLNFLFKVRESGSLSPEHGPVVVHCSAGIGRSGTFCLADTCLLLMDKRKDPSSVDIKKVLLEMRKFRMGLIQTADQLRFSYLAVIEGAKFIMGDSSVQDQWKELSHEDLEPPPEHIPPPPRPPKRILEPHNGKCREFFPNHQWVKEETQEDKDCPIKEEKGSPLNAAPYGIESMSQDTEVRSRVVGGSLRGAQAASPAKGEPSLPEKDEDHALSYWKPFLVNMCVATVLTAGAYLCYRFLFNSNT

Escherichia coli = assay: Antibacterial activity against Escherichia coli 1924 assessed as reduction in bacterial cell growth incubated for 24 hrs by ELISA; assay type: functional; conditions: Escherichia coli, 1924, 24 h; outline: as §2
[9] = target: T2, M-phase inducer phosphatase 2 (Homo sapiens, UniProt P30305); assay: Inhibition of human recombinant GST-tagged CDC25B expressed in Escherichia coli BL21 (DE3) using pNPP as substrate measured for 2 mins by colorimetric analysis
T2 sequence (P30305 whole entry): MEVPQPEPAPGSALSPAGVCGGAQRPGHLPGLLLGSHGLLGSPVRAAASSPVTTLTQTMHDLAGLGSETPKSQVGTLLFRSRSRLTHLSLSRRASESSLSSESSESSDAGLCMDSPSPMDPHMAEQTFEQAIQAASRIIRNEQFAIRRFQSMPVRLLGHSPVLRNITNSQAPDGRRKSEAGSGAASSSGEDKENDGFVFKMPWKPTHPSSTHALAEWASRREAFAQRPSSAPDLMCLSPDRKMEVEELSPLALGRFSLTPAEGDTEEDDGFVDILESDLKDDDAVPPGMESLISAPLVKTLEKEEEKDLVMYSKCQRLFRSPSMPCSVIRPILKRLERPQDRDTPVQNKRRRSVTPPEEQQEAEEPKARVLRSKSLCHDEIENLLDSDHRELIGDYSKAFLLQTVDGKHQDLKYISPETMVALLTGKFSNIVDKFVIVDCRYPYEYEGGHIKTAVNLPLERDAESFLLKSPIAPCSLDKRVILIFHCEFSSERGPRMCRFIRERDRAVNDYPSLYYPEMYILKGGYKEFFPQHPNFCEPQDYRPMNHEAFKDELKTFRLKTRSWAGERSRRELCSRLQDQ
Outline: (§3)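 pNPP hydrolysis assay. IC50 was derived by regression analysis and given as mean ± SD of three replications.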

[10] = target: T3, Tyrosine-protein phosphatase non-receptor type 11 (Homo sapiens, UniProt Q06124); assay: Inhibition of human recombinant GST-tagged SHP2 (catalytic domain […] residues) expressed in Escherichia coli BL21 (DE3) using pNPP as substrate measured for 2 mins by colorimetric analysis; outline: as §3
T3 sequence (Q06124 whole entry): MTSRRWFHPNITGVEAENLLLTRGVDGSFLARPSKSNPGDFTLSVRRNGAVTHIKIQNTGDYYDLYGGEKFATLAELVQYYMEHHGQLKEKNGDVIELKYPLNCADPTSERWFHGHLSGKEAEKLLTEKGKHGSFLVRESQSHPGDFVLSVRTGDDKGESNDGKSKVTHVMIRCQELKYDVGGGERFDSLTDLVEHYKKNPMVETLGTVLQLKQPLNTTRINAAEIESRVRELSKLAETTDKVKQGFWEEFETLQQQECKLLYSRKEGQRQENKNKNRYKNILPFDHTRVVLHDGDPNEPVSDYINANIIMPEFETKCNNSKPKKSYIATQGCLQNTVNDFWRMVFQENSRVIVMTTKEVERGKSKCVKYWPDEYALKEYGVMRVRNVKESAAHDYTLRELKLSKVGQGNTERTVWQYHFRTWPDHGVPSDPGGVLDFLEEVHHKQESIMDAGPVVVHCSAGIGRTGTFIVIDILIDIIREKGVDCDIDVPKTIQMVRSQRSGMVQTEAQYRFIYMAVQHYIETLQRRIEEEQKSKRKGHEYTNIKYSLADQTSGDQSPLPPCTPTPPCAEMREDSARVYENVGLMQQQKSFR

[11] = target: T4, Tyrosine-protein phosphatase non-receptor type 2 (Homo sapiens, UniProt P17706); assay: Inhibition of human recombinant GST-tagged TCPTP (catalytic domain […] residues) expressed in Escherichia coli BL21 (DE3) using pNPP as substrate measured for 2 mins by colorimetric analysis
T4 sequence (P17706 whole entry): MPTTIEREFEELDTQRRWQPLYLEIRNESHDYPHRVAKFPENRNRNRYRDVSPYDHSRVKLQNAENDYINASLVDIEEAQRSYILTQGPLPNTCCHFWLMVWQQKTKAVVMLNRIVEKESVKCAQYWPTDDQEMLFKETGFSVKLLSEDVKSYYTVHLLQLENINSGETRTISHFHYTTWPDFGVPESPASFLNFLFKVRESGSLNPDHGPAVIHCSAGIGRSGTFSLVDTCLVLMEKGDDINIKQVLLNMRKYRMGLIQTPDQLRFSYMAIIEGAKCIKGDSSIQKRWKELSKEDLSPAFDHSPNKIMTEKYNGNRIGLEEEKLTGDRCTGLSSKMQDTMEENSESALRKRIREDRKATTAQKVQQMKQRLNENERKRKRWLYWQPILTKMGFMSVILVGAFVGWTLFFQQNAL

[12] = target: Tyrosine-protein phosphatase non-receptor type 6 (Homo sapiens, UniProt P29350); assay: Inhibition of human recombinant GST-tagged SHP1 (catalytic domain 244 to 570 residues) expressed in Escherichia coli BL21 (DE3) using pNPP as substrate measured for 2 mins by colorimetric analysis; outline: as §3
Chain of Tyrosine-protein phosphatase non-receptor type 6 (P29350 whole entry, the tested form may be a part): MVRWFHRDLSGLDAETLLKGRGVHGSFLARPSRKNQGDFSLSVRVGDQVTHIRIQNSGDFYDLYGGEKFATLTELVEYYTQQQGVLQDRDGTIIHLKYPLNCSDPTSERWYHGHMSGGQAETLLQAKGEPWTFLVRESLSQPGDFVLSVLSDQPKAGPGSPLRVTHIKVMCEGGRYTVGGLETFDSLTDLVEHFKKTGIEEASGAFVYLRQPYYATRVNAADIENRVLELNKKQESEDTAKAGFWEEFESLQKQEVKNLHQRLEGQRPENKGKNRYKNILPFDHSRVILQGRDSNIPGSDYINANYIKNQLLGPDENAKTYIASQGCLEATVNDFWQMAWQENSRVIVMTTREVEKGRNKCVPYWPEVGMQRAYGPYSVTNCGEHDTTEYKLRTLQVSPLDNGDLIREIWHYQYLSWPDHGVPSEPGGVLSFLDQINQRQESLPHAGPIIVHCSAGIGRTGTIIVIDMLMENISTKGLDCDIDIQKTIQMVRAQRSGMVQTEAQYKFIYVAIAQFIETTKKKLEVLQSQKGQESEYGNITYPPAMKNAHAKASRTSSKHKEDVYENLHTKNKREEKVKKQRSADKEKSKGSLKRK

SMILES | MIC (Staphylococcus aureus [1]) [µg/mL] | MIC (Staphylococcus aureus [2]) [µg/mL] | MIC (Candida albicans) [µg/mL] | MIC (Staphylococcus aureus [3]) [µg/mL] | MIC (Pseudomonas aeruginosa) [µg/mL] | MIC (Staphylococcus aureus [4]) [µg/mL] | MIC (Streptococcus mutans) [µg/mL] | MIC (Staphylococcus aureus [5]) [µg/mL] | MIC (Staphylococcus aureus [6]) [µg/mL] | MIC (Staphylococcus aureus [7]) [µg/mL] | IC50 [8] [nM] | MIC (Escherichia coli) [µg/mL] | IC50 [9] [nM] | IC50 [10] [nM] | IC50 [11] [nM] | IC50 [12] [nM]
O=C(O)C(Cc1c[nH]c2ccccc12)N1C(=O)/C(=C/c2ccc(OCc3ccc(Cl)cc3)cc2)SC1=S (centres undefined) | 4 (≈ 7.29 µM) | 4 (≈ 7.29 µM) | > 64 | 4 (≈ 7.29 µM) | > 64 | 4 (≈ 7.29 µM) | 2 (≈ 3.64 µM) | 4 (≈ 7.29 µM) | 2 (≈ 3.64 µM) | 4 (≈ 7.29 µM) | 2440 | 4 (≈ 7.29 µM) |  |  |  | 
O=C(O)C(Cc1c[nH]c2ccccc12)N1C(=O)/C(=C/c2ccc(OCc3ccc(Cl)cc3Cl)cc2)SC1=S (centres undefined) | 8 (≈ 13.7 µM) | 4 (≈ 6.85 µM) | > 64 | 16 (≈ 27.4 µM) | > 64 | 8 (≈ 13.7 µM) | 8 (≈ 13.7 µM) | 8 (≈ 13.7 µM) | 4 (≈ 6.85 µM) | 8 (≈ 13.7 µM) | 3380 | 8 (≈ 13.7 µM) |  |  |  | 
O=C(O)C(Cc1c[nH]c2ccccc12)N1C(=O)/C(=C/c2ccc3cc(OCc4ccc(F)cc4)ccc3c2)SC1=S (centres undefined) | 2 (≈ 3.43 µM) | 4 (≈ 6.86 µM) | > 64 | 2 (≈ 3.43 µM) | > 64 | 2 (≈ 3.43 µM) | 2 (≈ 3.43 µM) | 2 (≈ 3.43 µM) | 1 (≈ 1.72 µM) | 2 (≈ 3.43 µM) | 450 | 2 (≈ 3.43 µM) | 380 | 4260 | 1120 | 1520
Cc1ccc(COc2ccc(/C=C3\SC(=S)N(C(Cc4c[nH]c5ccccc45)C(=O)O)C3=O)cc2)cc1 (centres undefined) | 8 (≈ 15.1 µM) | 4 (≈ 7.57 µM) | > 64 | 16 (≈ 30.3 µM) | > 64 | 8 (≈ 15.1 µM) | 4 (≈ 7.57 µM) | 8 (≈ 15.1 µM) | 4 (≈ 7.57 µM) | 8 (≈ 15.1 µM) | 5930 | 8 (≈ 15.1 µM) |  |  |  | 
O=C(O)C(Cc1c[nH]c2ccccc12)N1C(=O)/C(=C/c2cccc(OCc3ccc(Br)cc3)c2)SC1=S (centres undefined) | 8 (≈ 13.5 µM) | 4 (≈ 6.74 µM) | > 64 | 4 (≈ 6.74 µM) | > 64 | 4 (≈ 6.74 µM) | 4 (≈ 6.74 µM) | 8 (≈ 13.5 µM) | 2 (≈ 3.37 µM) | 8 (≈ 13.5 µM) | 2700 | 8 (≈ 13.5 µM) |  |  |  | 
